In the assay the target is T1, Inhibitor of nuclear factor kappa-B kinase subunit beta (Homo sapiens, UniProt O14920).
T1 sequence (O14920 whole entry): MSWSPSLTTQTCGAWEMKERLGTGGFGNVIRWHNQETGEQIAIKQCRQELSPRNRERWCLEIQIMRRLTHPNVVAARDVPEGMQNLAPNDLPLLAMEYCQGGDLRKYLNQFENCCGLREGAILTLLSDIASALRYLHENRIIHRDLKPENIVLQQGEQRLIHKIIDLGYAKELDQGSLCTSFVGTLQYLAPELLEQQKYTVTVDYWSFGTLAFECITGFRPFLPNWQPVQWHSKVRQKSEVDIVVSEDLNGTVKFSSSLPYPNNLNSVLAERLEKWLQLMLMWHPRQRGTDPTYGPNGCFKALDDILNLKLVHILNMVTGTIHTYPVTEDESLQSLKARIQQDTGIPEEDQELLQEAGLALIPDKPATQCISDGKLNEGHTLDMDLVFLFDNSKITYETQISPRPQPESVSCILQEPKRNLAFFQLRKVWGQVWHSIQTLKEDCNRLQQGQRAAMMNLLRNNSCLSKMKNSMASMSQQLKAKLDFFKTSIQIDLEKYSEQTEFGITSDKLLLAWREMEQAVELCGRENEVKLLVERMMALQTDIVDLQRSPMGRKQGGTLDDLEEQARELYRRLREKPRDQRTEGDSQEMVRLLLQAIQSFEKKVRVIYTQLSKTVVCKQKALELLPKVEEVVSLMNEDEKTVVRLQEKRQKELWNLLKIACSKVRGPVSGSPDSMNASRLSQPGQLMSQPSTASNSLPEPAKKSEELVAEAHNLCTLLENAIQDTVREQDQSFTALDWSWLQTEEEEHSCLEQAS
As to the kind of experiment: Inhibition of FLAG-tagged human recombinant IKKbeta phosphorylation expressed in baculovirus infected insect Sf9 cells after 1 hr by luminescence assay. In outline: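 Reaction run 1 h at room temperature in 25 mmol/l HEPES pH 7.5, 10 mmol/l Mg acetate, DTT, 0.01% BSA and 0.01% Tween20, with 500 nmol ATP and GST-IκBα substrate. Kinase-Glo added, 10 min, luminescence from remaining ATP measured.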

The term IC50 denotes the concentration at which inhibition is half-maximal.

Structures are written as SMILES.

`CC(C)=CC(=O)O[C@@H]1CC(C)(C)C[C@H]2C3=CC[C@@H]4[C@@]5(C)CC[C@H](OC(=O)/C=C/c6ccccc6)C(C)(C)[C@@H]5CC[C@@]4(C)[C@]3(C)CC[C@@]12C(=O)O`: the concentration for half-maximal inhibition (IC50) worked out at 940 nM.
For the compound `C/C=C(\C)C(=O)O[C@@H]1CC(C)(C)C[C@H]2C3=CC[C@@H]4[C@@]5(C)CC[C@H](OC(=O)/C=C/c6ccccc6)C(C)(C)[C@@H]5CC[C@@]4(C)[C@]3(C)CC[C@@]12C(=O)O`, the IC50 came out at 1200 nM.
For the compound `C/C=C(\C)C(=O)O[C@@H]1CC(C)(C)C[C@H]2C3=CC[C@@H]4[C@@]5(C)CC[C@H](O)C(C)(C)[C@@H]5CC[C@@]4(C)[C@]3(C)CC[C@@]12C(=O)O`, the IC50 came out at 2620 nM.

(Values after BindingDB's records for doi:10.1016/j.ejmech.2013.12.052 (Jaypee University of Information Technology, 2014).)
